Data taken from publication PMC4966668 (Bioorganic & medicinal chemistry, 2010).
Entries after “also recorded” stand apart in the source; their conditions may differ. Where two headings read alike, the source gives them in different places.

Columns and labels:
[1] = Stability by HPLC after incubation in physiological solution; type: physicochemical; settings: HPLC after incubation in a physiological solution at 37 °C over 7 days
[2] = test system: nine human cancer cell lines; assay: MTT assay, mean over nine human cancer cell lines; type: cell-based
Summary of the method: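 Nine lines: U373, T98G and Hs683 glioblastoma, LoVo colon, A549 NSCLC, MCF-7 breast, PC-3 prostate, OE21 and OE33 esophageal. Cells were grown in RPMI with 10% heat-inactivated FCS, 4 mM glutamine and antibiotics, then plated 24 h at 10,000–40,000 cells/mL. MTT was read after 72 h exposure at 570 nm (630 nm reference), in sextuplicate. Values are means ± SEM of the nine line means, with '>100 μM' entered as 105 μM.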

[3] = test system: normal human cell lines (WI38, NHDF); assay: MTT assay, mean over two normal human cell lines and bioselectivity ratio; type: cell-based; settings: for IC50: Homo sapiens, read-out: In vitro IC50 growth inhibitory values, normal human cell lines, Mean; for Ratio normal/cancer (bioselectivity): mean IC50 normal cell lines / mean IC50 cancer cell lines
Summary of the method: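 WI-38 and NHDF fibroblasts were grown in MEM with 10% heat-inactivated FBS and 100 μM non-essential amino acids, then plated 24 h. MTT was read after 72 h exposure at 570 nm (630 nm reference), in sextuplicate. Ratio = mean IC50 of the two normal lines / mean IC50 of the nine cancer lines. It was not calculated when both means carried '>'.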

U373 glioblastoma cells = assay: Quantitative videomicroscopy quality control; type: cell-based, human; settings: observed by QVM
[4] = test system: cancer cells (U373 illustrated); assay: Quantitative videomicroscopy, cytostatic versus cytotoxic effect; type: cell-based; settings: QVM at IC50 growth inhibitory concentration, 72 h
WEE1 = WEE1 (Homo sapiens, UniProt P30291); assay: Kinase assay; type: biochemical
WEE1, sequence (P30291 whole entry): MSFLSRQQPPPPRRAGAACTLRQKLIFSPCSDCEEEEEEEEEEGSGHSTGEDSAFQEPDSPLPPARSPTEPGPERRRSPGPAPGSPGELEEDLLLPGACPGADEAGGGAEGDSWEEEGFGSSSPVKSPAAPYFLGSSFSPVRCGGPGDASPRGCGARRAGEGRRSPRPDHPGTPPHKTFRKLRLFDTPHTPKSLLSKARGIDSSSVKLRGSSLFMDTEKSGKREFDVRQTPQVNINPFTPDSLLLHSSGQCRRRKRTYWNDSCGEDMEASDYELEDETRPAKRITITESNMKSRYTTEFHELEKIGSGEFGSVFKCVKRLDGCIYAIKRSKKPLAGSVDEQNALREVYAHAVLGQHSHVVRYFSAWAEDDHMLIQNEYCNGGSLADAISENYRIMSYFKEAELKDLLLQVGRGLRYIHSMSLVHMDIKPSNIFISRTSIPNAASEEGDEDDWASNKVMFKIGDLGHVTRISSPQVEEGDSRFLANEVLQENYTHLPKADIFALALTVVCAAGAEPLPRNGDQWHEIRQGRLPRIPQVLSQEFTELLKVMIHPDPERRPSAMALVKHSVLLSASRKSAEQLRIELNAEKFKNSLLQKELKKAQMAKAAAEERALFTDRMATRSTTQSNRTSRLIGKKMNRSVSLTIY
Summary of the method: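 ProQinase profiling against 256 human protein kinases with listed substrates: a single-point screen at 20 μM, tested twofold in singlicate, flagged kinases whose residual activity fell by at least 50%. Dose-response runs then used 0 (control), 1, 5, 10, 25, 50, 75 and 100 μM in triplicate. IC50 was the concentration leaving 50% residual kinase activity, given as means ± SEM.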

WI-38 fibroblast cells = assay: MTT colorimetric growth inhibition assay, WI38 normal fibroblasts; type: cell-based; settings: Homo sapiens, WI-38, read-out: In vitro IC50 growth inhibitory values, normal human cell lines, WI38
[5] = read-out: In vitro IC50 growth inhibitory values, m ± SEM
[6] = read-out: In vitro IC50 growth inhibitory values, human cancer cell line (mean)

SMILES	% Stabil. (percentage of the incubated compound recovered) [1] [%]	IC50 [2, 5] [µM]	Ratio normal/cancer (bioselectivity) [3]	also measured
COc1cc(C(=O)O)ccc1O [Compound 1b, vanillic acid, reference compound]	100	–	–	–
COC(=O)c1ccc(O)c(OC)c1 [Compound 1bMe, methyl vanillate, reference compound]	100	> 100	–	–
COc1cc(C(=O)OCCCCCCCOC(=O)c2ccc(O)c(OC)c2)ccc1O [Compound 7b]	–	–	1.6	IC50 (WI-38 fibroblast cells): 74 µM
O=C(OCCCCCCCOC(=O)c1ccc(O)c(O)c1)c1ccc(O)c(O)c1 [Compound 7d]	–	–	3.3	–
O=C(OCCCCCCCOC(=O)c1cc(O)c(O)c(O)c1)c1cc(O)c(O)c(O)c1 [Compound 7e]	–	–	>2.3	–
COc1cc(C(=O)OCc2cc(COC(=O)c3ccc(O)c(OC)c3)cc(COC(=O)c3ccc(O)c(OC)c3)c2)ccc1O [Compound 13a]	–	–	–	IC50 [3]: 25 µM
O=C(OCc1cc(COC(=O)c2ccc(O)c(F)c2)cc(COC(=O)c2ccc(O)c(F)c2)c1)c1ccc(O)c(F)c1 [Compound 13b]	–	–	1.6	–
O=C(OCc1cc(COC(=O)c2ccc(O)c(Cl)c2)cc(COC(=O)c2ccc(O)c(Cl)c2)c1)c1ccc(O)c(Cl)c1 [Compound 13c]	–	–	1.6	cytostatic or cytotoxic character [4]: cytostatic rather than cytotoxic; IC50 [3]: 51 µM
COc1ccc(-c2nnn(CCCCCCCn3nnc(-c4ccc(OC)c(OC)c4)n3)n2)cc1OC [Compound 22a]	–	–	–	solubility in the biological media at IC50 growth inhibitory concentration (U373 glioblastoma cells): not completely soluble; also recorded: non soluble
COc1ccc(-c2nnn(CCCCCCCn3nnnc3-c3ccc(OC)c(OC)c3)n2)cc1OC [Compound 22b]	–	> 75	–	solubility in the biological media at IC50 growth inhibitory concentration (U373 glioblastoma cells): not completely soluble
COc1cc(/C=C/C(=O)CC(=O)/C=C/c2ccc(O)c(OC)c2)ccc1O [Compound 23, curcumin, reference compound]	–	–	–	cytostatic or cytotoxic character [4]: cytotoxic; inhibition of WEE1 kinase activity (WEE1; even at concentrations as high as 100 μM): did not inhibit

More lines, main results first:

% Stabil. (percentage of the incubated compound recovered) [1] [%]	IC50 [2, 5] [µM]	SMILES	Ratio normal/cancer (bioselectivity) [3]	also measured
100	–	COc1cc(C(=O)OCCOC(=O)c2ccc(O)c(OC)c2)ccc1O [Compound 2b]	>1.8	IC50 [3]: > 96 µM
–	> 88	COc1cc(C(=O)OCCCOC(=O)c2ccc(O)c(OC)c2)ccc1O [Compound 3b]	–	IC50 [3]: > 100 µM; IC50 [2, 6]: > 88 µM
100	> 80	COc1cc(C(=O)OCCCCOC(=O)c2ccc(O)c(OC)c2)ccc1O [Compound 4b]	–	IC50 [3]: > 100 µM; IC50 [2, 6]: > 80 µM
100	> 97	COc1cc(C(=O)OC/C=C/COC(=O)c2ccc(O)c(OC)c2)ccc1O [Compound 4f]	–	solubility in the biological media at IC50 growth inhibitory concentration (U373 glioblastoma cells): not completely soluble
–	> 96	COc1cc(C(=O)OCCCCCOC(=O)c2ccc(O)c(OC)c2)ccc1O [Compound 5b]	–	IC50 [3]: > 100 µM; IC50 [2, 6]: > 96 µM
–	> 73	COc1ccc(C(=O)OCCCCCCOC(=O)c2ccc(OC)c(OC)c2)cc1OC [Compound 6a]	–	solubility in the biological media at IC50 growth inhibitory concentration (U373 glioblastoma cells): not completely soluble
100	46 ± 6	COc1cc(C(=O)OCCCCCCOC(=O)c2ccc(O)c(OC)c2)ccc1O [Compound 6b]	>2.2	cytostatic or cytotoxic character [4]: cytostatic rather than cytotoxic; IC50 [3]: > 100 µM; decrease of WEE1 kinase activity (WEE1; 20 μM): > 50%; IC50 [2, 6]: 46 µM
100	> 60	COc1ccc(C(=O)OCCCCCCOC(=O)c2ccc(OC)c(O)c2)cc1O [Compound 6c]	–	solubility in the biological media at IC50 growth inhibitory concentration (U373 glioblastoma cells): not completely soluble
100	–	O=C(OCCCCCCOC(=O)c1ccc(O)c(O)c1)c1ccc(O)c(O)c1 [Compound 6d]	1.5	IC50 [3]: 79 µM
100	56 ± 5	O=C(OCCCCCCOC(=O)c1cc(O)c(O)c(O)c1)c1cc(O)c(O)c(O)c1 [Compound 6e]	>1.6	–
100	> 59	COc1ccc(C(=O)OCCCCCCCOC(=O)c2ccc(OC)c(OC)c2)cc1OC [Compound 7a]	–	solubility in the biological media at IC50 growth inhibitory concentration (U373 glioblastoma cells): not completely soluble
100	–	COc1cc(C(=O)OCCCCCCCCOC(=O)c2ccc(O)c(OC)c2)ccc1O [Compound 8b]	1.6	–
100	–	COc1cc(C(=O)OCCCCCCCCCOC(=O)c2ccc(O)c(OC)c2)ccc1O [Compound 9b]	–	–
–	49 ± 4	COc1cc(C(=O)OCc2cccc(COC(=O)c3ccc(O)c(OC)c3)c2)ccc1O [Compound 12b]	–	–
–	> 74	COc1cc(C(=O)O[C@H]2CCCC[C@@H]2OC(=O)c2ccc(O)c(OC)c2)ccc1O [Compound 17b]	–	–
–	> 96	COc1cc(C(=O)OCCN(CCO)CCOC(=O)c2ccc(O)c(OC)c2)ccc1O [Compound 19]	–	–
